A short description of assay [1]: Antiproliferative activity against human SKBR3 cells after 72 hrs by MTS/PMS assay. The format is functional, cell-based. As to conditions: SK-BR-3, 72 h. In short, it runs like this: (§1)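 Cells kept in 1:1 Advanced DMEM/F12 with non-essential amino acids, 2 mM L-glutamine, penicillin/streptomycin and 10% FBS at 37 °C, 5% CO2. Seeded 2000 cells/well, attached overnight, then given compound at varying concentrations in DMSO (1% final) for 72 h. Viable cells read by MTS/PMS. Normalised to 1% DMSO wells as 100% proliferation. IC50 from separate experiments run in triplicate.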

The next assay deals with MCF7. As to the kind of experiment: Antiproliferative activity against human MCF7 cells after 72 hrs by MTS/PMS assay. In kind it is functional, cell-based. Particulars: MCF7, 72 h. In short, it runs like this:
as §1

Turning to `COc1cccc(-c2cc(C(=O)Nc3ccc(-c4ccc(OC5CCN(C)CC5)c(OC)c4)cc3)ccc2OC)c1`, the IC50 was determined as 0.68 µM in assay [1] and 1.32 µM with MCF7.

As to `COc1cccc(-c2cc(C(=O)Nc3ccc(-c4ccc(OC5CCN(C)CC5)cc4)c(N)c3)ccc2OC)c1`, the IC50 in assay [1] was 3.9 µM; in the assay with MCF7, 2.07 µM.

On to `COc1cccc(-c2cc(C(=O)Nc3ccc(-c4ccc(OC5CCN(C)CC5)cc4)c(NC(C)=O)c3)ccc2OC)c1`, for which the IC50 is 2.52 µM in assay [1] and 4.66 µM in the assay on MCF7.

With `COc1cccc(-c2cc(C(=O)Nc3cccc(-c4ccc(OC5CCN(C)CC5)cc4)c3)ccc2OC)c1`, the IC50 in assay [1] was 3.65 µM; in the assay on MCF7, 1.25 µM.

In the case of `COc1ccc(C(=O)Nc2ccc(-c3ccc(OC4CCN(C)CC4)cc3)cc2)cc1-c1ccc(Cl)cc1`, the IC50 in assay [1] came out at 1.06 µM; in the assay on MCF7, 0.82 µM.

Take `COc1ccc(-c2cc(C(=O)Nc3ccc(-c4ccc(OC5CCN(C)CC5)cc4)cc3)ccc2OC)cc1`: the IC50 came to 0.63 µM in assay [1] and 0.79 µM in the assay with MCF7.

`COc1ccc(C(=O)Nc2ccc(-c3ccc(OC4CCN(C)CC4)cc3)cc2)cc1-c1cccc([N+](=O)[O-])c1`: the 50% inhibitory concentration (IC50) stood at 0.4 µM in assay [1] and 1.09 µM in the assay on MCF7.

Consider `COc1cccc(-c2cc(C(=O)Nc3ccc(-c4ccc(OC5CCN(C)CC5)c(Cl)c4)cc3)ccc2OC)c1`, for which the results for the IC50 (in assay [1]; in the assay on MCF7) were 1.84 µM and 1.48 µM, respectively.

In the case of `COc1cccc(-c2cc(C(=O)Nc3ccc(-c4ccc(OC5CCN(C)CC5)c(NC(C)=O)c4)cc3)ccc2OC)c1`, the IC50 in assay [1] was determined as 2.66 µM; in the assay on MCF7, 1.84 µM.

Consider `CN1CCC(Oc2ccc(-c3ccc(NC(=O)c4ccc(C(C)(C)C)cc4)cc3)cc2)CC1`, for which the IC50 in assay [1] amounted to 1.26 µM; in the assay with MCF7 it was 1.08 µM.

Take `CN1CCC(Oc2ccc(-c3ccc(NC(=O)c4cc(Cl)cc(Cl)c4)cc3)cc2)CC1`: the figures for the 50% inhibitory concentration (IC50) (in assay [1]; in the assay with MCF7) were 0.81 µM and 1.68 µM, respectively.

On to `COc1ccc(C(=O)Nc2ccc(-c3ccc(OC4CCN(C)CC4)cc3)cc2)cc1-c1cccc(O)c1`, for which the IC50 came out at 1.56 µM in assay [1] and 1.08 µM in the assay with MCF7.

In the case of `Cc1ccc(C(=O)Nc2ccc(-c3ccc(OC4CCN(C)CC4)cc3)cc2)cc1Cl`, the figures for the concentration for half-maximal inhibition (IC50) (in assay [1]; with MCF7) were 1.96 µM and 2.28 µM, respectively.

Take `COc1cccc(-c2cc(C(=O)Nc3ccc(-c4ccc(OC5CCN(C)CC5)cc4)cc3Cl)ccc2OC)c1`: the half-inhibitory concentration (IC50) in assay [1] was 4.29 µM; in the assay with MCF7, 1.8 µM.

`COc1ccc(C(=O)Nc2ccc(-c3ccc(OC4CCN(C)CC4)cc3)cc2)cc1-c1ccc(O)cc1`: the IC50 came out at 0.13 µM in assay [1] and 0.5 µM with MCF7.

Consider `COc1cccc(-c2cc(C(=O)Nc3ccc(-c4ccc(OC5CCN(C)CC5)cc4)cn3)ccc2OC)c1`, for which the figures for the IC50 (in assay [1]; in the assay with MCF7) were 1.07 µM and 1.15 µM, respectively.

Turning to `COc1cccc(-c2cc(C(=O)Nc3ccc(-c4ccc(OC5CCN(C)CC5)cc4)c(OC)c3)ccc2OC)c1`, the IC50 in assay [1] was 0.9 µM; in the assay with MCF7 it was 1.5 µM.

Take `COc1cccc(-c2cc(C(=O)Nc3ccc(-c4ccc(OC5CCN(C)CC5)cc4OC)cc3)ccc2OC)c1`: the results for the 50% inhibitory concentration (IC50) (in assay [1]; in the assay with MCF7) were 1.41 µM and 1.35 µM, respectively.

For `CN1CCC(Oc2ccc(-c3ccc(NC(=O)c4ccc5ncccc5c4)cc3)cc2)CC1`, the IC50 in assay [1] was 1.31 µM; in the assay with MCF7 it was 2.07 µM.

In the case of `CN1CCC(Oc2ccc(-c3ccc(NC(=O)c4cnc5ccccc5c4)cc3)cc2)CC1`, the IC50 stood at 2.42 µM in assay [1] and 2.76 µM in the assay with MCF7.

For the compound `Cc1ccc(C(=O)Nc2ccc(-c3ccc(OC4CCN(C)CC4)cc3)cc2)cc1`, the IC50 in assay [1] was 0.98 µM; in the assay on MCF7 it was 1.27 µM.

`COc1cccc(C(=O)Nc2ccc(-c3ccc(OC4CCN(C)CC4)cc3)cc2)c1`: the results for the concentration for half-maximal inhibition (IC50) (in assay [1]; with MCF7) were 2.87 µM and 5.31 µM, respectively.

For `Cc1ccc(C(=O)Nc2ccc(-c3ccc(OC4CCN(C)CC4)cc3)cc2)cc1I`, the IC50 in assay [1] is 0.93 µM; in the assay on MCF7 it was 1.17 µM.

`CN1CCC(Oc2ccc(-c3ccc(NC(=O)c4ccc(-c5ccccc5)cc4)cc3)cc2)CC1`: the results for the IC50 (in assay [1]; with MCF7) were 4.59 µM and 4.44 µM, respectively.

On to `COc1cccc(-c2cc(C(=O)Nc3ccc(-c4ccc(OC5CCN(C)CC5)c(N)c4)cc3)ccc2OC)c1`, for which the IC50 came to 2.23 µM in assay [1] and 5.95 µM in the assay on MCF7.

For the compound `COc1ccc(C(=O)Nc2ccc(-c3ccc(OC4CCN(C)CC4)cc3)cc2)cc1-c1cccc(NC(C)=O)c1`, the half-maximal inhibitory concentration (IC50) in assay [1] was 3.37 µM; in the assay on MCF7, 1.43 µM.

In the case of `COc1cccc(-c2cc(C(=O)Nc3ccc(-c4ccc(OC5CCN(C)CC5)cc4)c([N+](=O)[O-])c3)ccc2OC)c1`, the IC50 was determined as 2.48 µM in assay [1] and 3.32 µM in the assay with MCF7.

`CN1CCC(Oc2ccc(-c3ccc(NC(=O)c4ccccc4-c4ccccc4)cc3)cc2)CC1`: the IC50 in assay [1] was 6.26 µM; in the assay on MCF7, 6.67 µM.

On to `COc1cccc(-c2cc(C(=O)Nc3ccc(-c4ccc(OC5CCN(C)CC5)cn4)cc3)ccc2OC)c1`, for which the IC50 in assay [1] came to 1.91 µM; in the assay with MCF7, 1.3 µM.

Consider `CN1CCC(Oc2ccc(-c3ccc(NC(=O)c4cccc(Cl)c4)cc3)cc2)CC1`, for which the IC50 worked out at 1.94 µM in assay [1] and 2.83 µM in the assay with MCF7.

Regarding `COc1cccc(-c2cc(C(=O)Nc3ccc(-c4ccc(OC5CCN(C)CC5)cc4C)cc3)ccc2OC)c1`, the IC50 in assay [1] came to 1.18 µM; in the assay with MCF7, 1.21 µM.

As for `Cc1ccc(C(=O)Nc2ccc(-c3ccc(OC4CCN(C)CC4)cc3)cc2)cc1Br`, the half-maximal inhibitory concentration (IC50) amounted to 2.8 µM in assay [1] and 3.35 µM with MCF7.

Consider `CC(=O)Oc1ccc(C(=O)Nc2cccc(-c3cccc(OC4CCN(C)CC4)c3)c2)cc1CC=C(C)C`, for which the IC50 came out at 1.76 µM in assay [1] and 1.7 µM with MCF7.

Consider `COc1cccc(-c2cc(C(=O)Nc3ccc(-c4ccc(OC5CCN(C)CC5)cc4)c(C)c3)ccc2OC)c1`, for which the half-maximal inhibitory concentration (IC50) is 0.97 µM in assay [1] and 1.57 µM with MCF7.

Turning to `COc1cccc(-c2cc(C(=O)Nc3ccc(-c4ccc(OC5CCN(C)CC5)cc4Cl)cc3)ccc2OC)c1`, the concentration for half-maximal inhibition (IC50) in assay [1] stood at 1.28 µM; with MCF7 it was 1.48 µM.

In the case of `COc1cccc(-c2cc(C(=O)Nc3ccc(-c4ccc(OC5CCN(C)CC5)nc4)cc3)ccc2OC)c1`, the IC50 in assay [1] is 1.67 µM; with MCF7, 1.56 µM.

Turning to `COc1cccc(-c2cc(C(=O)Nc3ccc(-c4ccc(OC5CCN(C)CC5)cc4[N+](=O)[O-])cc3)ccc2OC)c1`, the IC50 in assay [1] came to 1.18 µM; with MCF7, 1.3 µM.

In the case of `COc1cccc(-c2cc(C(=O)Nc3ccc(-c4ccc(OC5CCN(C)CC5)c([N+](=O)[O-])c4)cc3)ccc2OC)c1`, the IC50 in assay [1] was determined as 2.07 µM; in the assay with MCF7, 1.23 µM.

For `CN1CCC(Oc2ccc(-c3ccc(NC(=O)c4ccccc4)cc3)cc2)CC1`, the IC50 stood at 4.13 µM in assay [1] and 3.95 µM in the assay on MCF7.

As to `COc1cccc(-c2cc(C(=O)Nc3ccc(-c4ccc(OC5CCN(C)CC5)cc4)cc3N)ccc2OC)c1`, the figures for the IC50 (in assay [1]; in the assay on MCF7) were 3.21 µM and 2.25 µM, respectively.

Turning to `Cc1cc(C(=O)Nc2ccc(-c3ccc(OC4CCN(C)CC4)cc3)cc2)ccc1Cl`, the 50% inhibitory concentration (IC50) in assay [1] was 1.11 µM; in the assay on MCF7 it was 1.03 µM.

As for `CN1CCC(Oc2ccc(-c3ccc(NC(=O)c4ccc(Cl)cc4Cl)cc3)cc2)CC1`, the half-maximal inhibitory concentration (IC50) turned out to be 0.8 µM in assay [1] and 1.37 µM in the assay with MCF7.

Regarding `COc1cccc(-c2cc(C(=O)Nc3ccc(-c4ccc(OC5CCN(C)CC5)cc4)c(Cl)c3)ccc2OC)c1`, the concentration for half-maximal inhibition (IC50) in assay [1] was determined as 2.21 µM; in the assay on MCF7, 3.44 µM.

For the compound `CC(=O)Oc1ccc(C(=O)Nc2ccc(-c3ccc(OC4CCN(C)CC4)cc3)cc2)cc1CC=C(C)C`, the IC50 amounted to 1.82 µM in assay [1] and 1.37 µM in the assay on MCF7.

In the case of `COc1cccc(-c2cc(C(=O)Nc3ccc(-c4ccc(OC5CCN(C)CC5)cc4)cc3NC(C)=O)ccc2OC)c1`, the half-maximal inhibitory concentration (IC50) in assay [1] stood at 3.51 µM; with MCF7, 1.66 µM.

Consider `COc1ccc(C(=O)Nc2ccc(-c3ccc(OC4CCN(C)CC4)cc3)cc2)cc1-c1cccc(OC(C)=O)c1`, for which the IC50 in assay [1] was 0.27 µM; in the assay on MCF7, 0.62 µM.

Turning to `COc1cccc(-c2cc(C(=O)Nc3ccc(-c4ccc(OC5CCN(C)CC5)c(C)c4)cc3)ccc2OC)c1`, the values for the IC50 (in assay [1]; in the assay with MCF7) were 0.83 µM and 1.69 µM, respectively.

Regarding `CC(=O)Oc1ccc(C(=O)Nc2cccc(-c3ccc(OC4CCN(C)CC4)cc3)c2)cc1CC=C(C)C`, the IC50 in assay [1] is 3.47 µM; in the assay on MCF7, 2.71 µM.

Consider `COc1cccc(-c2cc(C(=O)Nc3ccc(-c4ccc(OC5CCN(C)CC5)cc4NC(C)=O)cc3)ccc2OC)c1`, for which the results for the IC50 (in assay [1]; in the assay on MCF7) were 3.39 µM and 1.36 µM, respectively.

For the compound `COc1cccc(-c2cc(C(=O)Nc3ccc(-c4ccc(OC5CCN(C)CC5)cc4)cc3OC)ccc2OC)c1`, the results for the IC50 (in assay [1]; in the assay with MCF7) were 3.92 µM and 1.22 µM, respectively.

Regarding `COc1cccc(-c2cc(C(=O)Nc3ccc(-c4ccc(OC5CCN(C)CC5)cc4)nc3)ccc2OC)c1`, the IC50 in assay [1] came to 1.21 µM; with MCF7, 1.02 µM.

With `CN1CCC(Oc2ccc(-c3ccc(NC(=O)c4ccc(Cl)c(Cl)c4)cc3)cc2)CC1`, the half-maximal inhibitory concentration (IC50) in assay [1] came out at 1.2 µM; in the assay with MCF7 it was 1.6 µM.

As to `CC(C)=CCc1cc(NC(=O)Nc2cc3ccc(OC4CCN(C)CC4)c(C)c3oc2=O)ccc1O`, the values for the IC50 (in assay [1]; with MCF7) were 0.39 µM and 0.37 µM, respectively.

As for `COc1cccc(-c2cc(C(=O)Nc3ccc(-c4ccc(OC5CCN(C)CC5)cc4)cc3[N+](=O)[O-])ccc2OC)c1`, the concentration for half-maximal inhibition (IC50) amounted to 3.4 µM in assay [1] and 1.15 µM in the assay with MCF7.

`COc1cccc(-c2cccc(C(=O)Nc3ccc(-c4ccc(OC5CCN(C)CC5)cc4)cc3)c2)c1`: the concentration for half-maximal inhibition (IC50) is 0.81 µM in assay [1] and 1.02 µM with MCF7.

As to `COc1ccc(C(=O)Nc2ccc(-c3ccc(OC4CCN(C)CC4)cc3)cc2)cc1-c1cccc(N)c1`, the IC50 came out at 1.52 µM in assay [1] and 1.67 µM in the assay on MCF7.

For `COc1cccc(-c2cc(C(=O)Nc3ccc(-c4ccc(OC5CCN(C)CC5)cc4N)cc3)ccc2OC)c1`, the values for the 50% inhibitory concentration (IC50) (in assay [1]; in the assay with MCF7) were 2.13 µM and 1.76 µM, respectively.

As to `COc1cccc(-c2cc(C(=O)Nc3ccc(-c4ccc(OC5CCN(C)CC5)cc4)cc3C)ccc2OC)c1`, the IC50 in assay [1] turned out to be 2.47 µM; with MCF7, 1.43 µM.

The values are drawn from ChEMBL document CHEMBL3352814, “Design, synthesis and biological evaluation of biphenylamide derivatives as Hsp90 C-terminal inhibitors” (Eur J Med Chem, 2015).
